Assay results from the EternaBench riboswitch data.

Test system: MS2 coat protein
Assay: apparent Kd, MS2 coat protein; higher = weaker binding; RNA-MaP array; tryptophan 2.4 mM where present
Outline: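 The apparent Kd is reported as the median of filtered per-cluster binding-curve fits. To get these curves, designs transcribed by stalled E. coli RNA polymerase on Illumina sequencing-chip clusters were titrated with SNAP-549-labelled MS2 coat protein from 0.7 or 1.5 nM, doubling to 3 µM. Titrations were run without and then with constant ligand in 100 mM Tris-HCl pH 7.5, 80 mM KCl, 4 mM MgCl2, BSA, DTT, yeast tRNA and Tween-20, and green signal was normalised to red-channel RNA signal and control-cluster median Fmax.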

[1] = designed as: ON switch for tryptophan, no ligand
[2] = ligand present: tryptophan, designed as: ON switch for tryptophan
[3] = designed as: OFF switch for tryptophan, no ligand
[4] = ligand present: tryptophan, designed as: OFF switch for tryptophan

Sequence	apparent Kd [1] [nM]	apparent Kd [2] [nM]	apparent Kd [3] [nM]	apparent Kd [4] [nM]
CACAAUUUGUCGGCCGCCACUAAGGUAACUUUUCUCACAUGAGGAUCACCCAUGUGCCCGAAACUUAGGACCGGGAUAAUGGGUG	82.4	45.3	–	–
AAUUCCGGGUCGGCCGCCACUGAUAUGGCGAGUCCUCGAACUUACAUGAGGAUCACCCAUGUAAACAGGACCGGGACCGCAUGGG	–	–	18.5	49.1
GCCGCUGCCGCGAUAUGUAUGGGUGUGUAACGAGGACCGGUACGGCCGCCACUCGCGAUCGCACAUGAGGAUCACCCAUGUGUCC	–	–	53.7	78.5
UGUCGUAGACAUGAGGAUCACCCAUGUCCACGAGGACCGGUACGGCCGCCACUCGGGAUAUAAACCGUUACGGGUGGGUGGUGUU	–	–	18.8	37.3
CUCAUCCACGCGGCCGCCACUAUAUUGUGGUGCGAAUGUGUCGUAAUACAUGAGGAUCACCCAUGUAGGACCGGGCGUGGAUGAG	–	–	12.6	54.8
UUAUAAGUACCGGUCCUCAGAUCCUCAUGACGAGGACCGGUACGGCCGCCACUCGAAACAUGAGGAUCACCCAUGUAAUAACAUC	–	–	19.6	20.7
AGCAACAAGUCGGCCGCCACUCUUUUUACAUGAGGAUCACCCAUGUUUAUAUCAUGGUCUUAAUAGAGGACCGGGACAGUUGCAU	–	–	37.2	54.6
UUUAUAUAGACGGCCGCCACUGGAAUUAAUACAUGAGGAUCACCCAUGUAUAGAGAAUAAUAAUACAGGACCGGGUCUUCAUGAU	29.4	12	–	–
UAACAUGAGGAUCACCCAUGUUUGAAGAAACGAGGACCGGUACGGCCGCCACUCGACGAGUGGAUGAAUAGUGGGCUUGUGUGCU	13.7	15	–	–
UAAUGCAUGACGGCCGCCACUAGAACAUGAGGAUCACCCAUGUACGGCGGCCGUCAUGGGUGGACUAGGACCGGGUCAUGCAUAU	–	–	9.23	10.5
UGUCAGCGAAAGUUGACAUGUCUUACCGGUCGAGGACCGGUACGGCCGCCACUCGAUCUCUCGCACAUGAGGAUCACCCAUGUUG	21.4	15.1	–	–
UGGUACUAGGCGGCCGCCACUGGGUGAUACAUGAGGAUCACCCAUGUUUAAUGCCGAGAGGCAACUAGGACCGGGCCUAGUACAU	150	689	–	–
GGUUACUCUACGGCCGCCACUGAUUAAUUAUAAACCUGUACAUAAACAUGAGGAUCACCCAUGUACAGGACCGGGUAGUGUAACC	37.8	26.8	–	–
ACAUGAGGAUCACCCAUGUACAUCACCCGACGAGGACCGGUACGGCCGCCACUCGGGUAUAUAUAUACAUCGGGUGGUUUUGCAU	17.6	17.3	–	–
CCUAUGCAGUCGGCCGCCACUGAACAUGAGGAUCACCCAUGUAAUUAAAAUUAUGAUCCUGAAAUCAGGACCGGGACUGUAUAGG	–	–	218	85.4
AAACAUGAGGAUCACCCAUGUUGAGGAUCACGAGGACCGGUACGGCCGCCACUCGACAUGAGGAUCACCCAUGUGAGGAUCACCC	175	174	–	–
AAUGUAUUCCACAUGAGGAUCACCCAUGUGCGAGGACCGGUACGGCCGCCACUCGGUGUUGGGAUCAGUUCUGAAUACAUUAAUG	–	–	15.9	47.5
GACGCAUGAGUUGGAACAGCUCAUGGGUCGCGAGGACCGGUACGGCCGCCACUCGGCUGUACAUGAGGAUCACCCAUGUCAGGGU	279	550	–	–
CUAAUUAUAUCGGCCGCCACUUACUCAUGAGGUAACAACAUGAGGAUCACCCAUGUUUGAGGAUCAAGGACCGGGAUAUAAUUAG	28.9	17	–	–
UAUACAUGGUAUAAAUAUAUAUAUAAGAAACGAGGACCGGUACGGCCGCCACUCGUGCCGGAAACAUGAGGAUCACCCAUGUAUU	–	–	37.6	22.8
ACGUAGAAGUCGGCCGCCACUGAUUUCAUGUUCAACAUGAGGAUCACCCAUGUACCUUAUGUUAACAGGACCGGGACGUAUACGA	298	55	–	–

Sequence	apparent Kd [1] [nM]	apparent Kd [2] [nM]	apparent Kd [3] [nM]	apparent Kd [4] [nM]
CUAUAAGUACCGGUCCUCAGAUCCUCAUGACGAGGACCGGUACGGCCGCCACUCGAAACAUGAGGAUCACCCAUGUAAUAACAUU	–	–	19.8	20.2
UGACAGAUAACCGCUGGUGCUCUCGAGUUGCGAGGACCGGUACGGCCGCCACUCGACAACAUGAGGAUCACCCAUGUUGCGGGUC	–	–	102	49.8
CUUCGCAUAGGAAAACUAUGUGAAGAAAAUCGAGGACCGGUACGGCCGCCACUCGUCCUCAACAUGAGGAUCACCCAUGUAAUAA	–	–	18.3	40.1
AAUUAUCAGUCGGCCGCCACUGACACAUGAGGAUCACCCAUGUAACUUGGGAUAAAUUUAAUAAACAGGACCGGGACAAAGGCUA	–	–	58.8	49.7
ACACAAUACAUGAGGAUCACCCAUGUAAAACGAGGACCGGUACGGCCGCCACUCGAAUACUGUAAUCCUCGGAAUAUUAAGUGAA	–	–	41	35.3
UUACCGUAAGGUAUACCGGUCCACAAUAAUCGAGGACCGGUACGGCCGCCACUCGAUGUGUGAUCACAUGAGGAUCACCCAUGUA	265	379	–	–
CAGGCUAGGACGGCCGCCACUGUGGCUACGGUACAUGAGGAUCACCCAUGUUUGUGGUUGAUCUACAGGACCGGGUCCUGACACG	132	483	–	–
UAUAUAUACUCGGCCGCCACUGAGAGAGUCAUGUAAACAUGAGGAUCACCCAUGUAAUAUAUAUACAGGACCGGGAGUAUAUUAA	–	–	15.7	13.8
AAUGUAUGGCACAUGAGGAUCACCCAUGUGCGAGGACCGGUACGGCCGCCACUCGGUCCUGGGAUCUUAUUACUAUACAUUAAUG	–	–	11.6	24
GCGGAAUAAUCGGCCGCCACUAUGAUAUAGGAAACUAUAACAUGAGGAUCACCCAUGUAUCCUCAUAGGACCGGGAUUAAAACGC	105	24.8	–	–
AUAAUAUAGACGGCCGCCACUAUAAACAUGAGGAACAUGAGGAUCACCCAUGUAUGAGGAUCACCUAGGACCGGGUCAUAUAUUA	–	–	55.8	42
CCUAUGCAGUCGGCCGCCACUGAGUCCUCAAUAAUAAAUUAAUAUACAUGAGGAUCACCCAUGUACAGGACCGGGACUGUAUAGG	–	–	205	167
UAAUCCGGUCCUCGAUAACAUGGGUGAAUACGAGGACCGGUACGGCCGCCACUCGAUAACAUGAGGAUCACCCAUGUAAUAAUAA	–	–	85.7	84.1
GGAGCUACGUCGGCCGCCACUAGCGGUUAUUACGUGUACAUGAGGAUCACCCAUGUAAUAUGGCUUAGGACCGGGACGUAGCUCC	–	–	22.5	27.1
AGCAACUAGUCGGCCGCCACUCAUAUUACAUGAGGAUCACCCAUGUAUACAUGGUUGUUAUAUUUGAGGACCGGGACAGUUGCAU	70.4	38.1	–	–
UAACAUGAGGAUCACCCAUGUAAACUAAGUCGAGGACCGGUACGGCCGCCACUCGAAAUUGAAGAAUUGGCGGAAAAUGUAUGUU	–	–	13.9	18.9
GGGUACAUCGCGGCCGCCACUUAUGUAAAUACAUGAGGAUCACCCAUGUCGAUGGAGACAUCGGAGAGGACCGGGUGAUGUACCG	36.1	35.9	–	–
GGAAUAAUGGCGGCCGCCACUAACUCAUAUACAUCAUGUACAUGAGGAUCACCCAUGUAGGUGUAUAGGACCGGGCCAUAAUUCC	–	–	22.4	38.1
AACAACUAGUCGGCCGCCACUCAUAAUACAUGAGGAUCACCCAUGUAUACUUGGUUUUUAUAUUUGAGGACCGGGACAGUUGCAU	–	–	11.6	10.5
GCAUCCUAGUCGGCCGCCACUGCAAUUGUAGUACUGCUACAUGAACAUGAGGAUCACCCAUGUAGCAGGACCGGGACUAGGAUGC	55	16.1	–	–
